Sampled rows, rich in hits. Any-hit rate of the full collection: about 2.7%.
Hep lipid drop: inhibitors of hepatocyte lipid droplet formation, primary screen, imaging, high-throughput imaging, BODIPY stain; AML12 mouse hepatocytes, oleate lipid droplets; 240,000 compounds, 0.4% hits; AID 1656, 2009; inhibition, % at 6.5 µM;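 active = lipid droplet intensity inhibited by at least 50%, with more than 500 cells counted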
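System: AML12 hepatocytes (mouse). Probe or stimulus: oleic acid at 100 µM to induce lipid droplet formation. Times: overnight treatment with compound plus oleate. Detection: Image-based BODIPY and DAPI two-channel analysis. Evaluation: percent inhibition of filter-corrected integrated lipid droplet intensity per well.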
MC4R ag barr: MC4R agonists recruiting beta-arrestin, primary screen, cell-based, luminescence, agonist arm of biased-ligand search; Melanocortin receptor 4 (Homo sapiens), P32245; U2OS MC4R beta-arrestin complementation; percent of melanotan II response, DMSO zero; activation, % at 8.9 µM; 360,000 compounds, 0.98% hits;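 active = activation above a per-plate cutoff, the mean activation of sample wells on that plate plus 3 SD, cut at about 8% in these data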
Target sequence (P32245 whole entry, looked up): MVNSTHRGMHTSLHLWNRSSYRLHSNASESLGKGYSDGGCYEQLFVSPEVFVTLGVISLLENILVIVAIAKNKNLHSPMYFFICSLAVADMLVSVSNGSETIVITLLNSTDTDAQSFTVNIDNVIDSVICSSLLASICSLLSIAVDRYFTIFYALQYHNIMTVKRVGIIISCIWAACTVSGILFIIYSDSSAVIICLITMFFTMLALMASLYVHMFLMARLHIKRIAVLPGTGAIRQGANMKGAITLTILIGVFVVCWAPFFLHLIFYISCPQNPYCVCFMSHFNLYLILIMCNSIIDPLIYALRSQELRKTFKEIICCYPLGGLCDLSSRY
NTR1 agonist: agonists of human NTR1, primary screen, imaging, U2OS cells, beta-arrestin-GFP, high content; activation, % at 20 µM; Neurotensin receptor type 1 (Homo sapiens), P30989; NTR1-U2OS beta-arrestin-GFP spot imaging, agonist mode; 330,000 compounds, 0.17% hits;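 active = activation at or above 40% of the spot to cytoplasm intensity ratio, with at least 20 cells analyzed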
m5-HT2A agonist: mouse Htr2a agonists via beta-arrestin recruitment, primary screen, cell-based, luminescence | 5-hydroxytryptamine receptor 2A (Mus musculus), P35363 | 360,000 compounds, 0.66% hits | activation, % at 7.6 µM | AID 624169, 2012 | CHO-K1 mHTR2A beta-arrestin complementation; percent of 30 µM serotonin response;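 active = activation above a run cutoff, the mean activation of all tested compounds plus 3 SD, cut at about 14% in these data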
PREPL inhibitor: PREPL enzyme inhibitors, primary screen, biochemical, fluorescence polarization; Prolyl endopeptidase-like (Homo sapiens), Q4J6C6; recombinant PREPL, fluorescence polarization activity-based probe; inhibition, % at 5.96 µM; 320,000 compounds, 0.68% hits; AID 2751, 2010; in the data active = inhibition above about 43%
MC4R antag cAMP: MC4R antagonists of cAMP signaling, primary screen, cell-based, TR-FRET, antagonist arm of biased-ligand search | Melanocortin receptor 4 (Homo sapiens), P32245 | MC4R-expressing cells, MTII-stimulated cAMP, LANCE TR-FRET | inhibition, % at 6.5 µM | 360,000 compounds, 0.48% hits;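 active = inhibition above its plate's cutoff, the mean of tested wells on that plate plus 3 SD, cut at about 29% in these data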
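system = U2OS cells with stable human MC4R expression | also added = Melanotan II challenge after compound preincubation | dosing = one concentration, 6.5 µM nominal | incubation = compound 30 min, challenge 1 h, detection 1 h | measured by = TR-FRET with Eu-cAMP and labeled anti-cAMP, 671 nm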
OPRM1 ag: OPRM1 agonists via beta-arrestin recruitment, confirmation, counter-screen for mouse HTR2A agonist project, cell-based, luminescence, single concentration. 2,300 compounds, 5.3% hits. AID 624380, 2012. U2OS OPRM1 beta-arrestin PathHunter; DMSO 0%, DAMGO 9.3 µM 100%. activation, % at 9.3 µM. shares compounds with m5-HT2A agonist;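 active = mean activation above the mean of DMSO-only wells plus 3 SD, cut at about 0.5% in these data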
Target sequence (P35372 whole entry, looked up): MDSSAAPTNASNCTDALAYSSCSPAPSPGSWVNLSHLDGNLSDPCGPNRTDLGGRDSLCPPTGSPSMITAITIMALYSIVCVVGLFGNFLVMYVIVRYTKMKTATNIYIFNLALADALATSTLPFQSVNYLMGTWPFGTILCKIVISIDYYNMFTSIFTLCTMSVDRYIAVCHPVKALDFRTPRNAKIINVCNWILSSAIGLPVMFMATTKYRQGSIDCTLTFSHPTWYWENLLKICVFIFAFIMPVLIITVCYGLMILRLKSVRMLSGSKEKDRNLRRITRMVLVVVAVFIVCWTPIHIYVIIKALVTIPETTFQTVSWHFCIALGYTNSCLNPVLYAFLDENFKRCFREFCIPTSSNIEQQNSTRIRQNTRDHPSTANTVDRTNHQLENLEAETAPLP
HTR2A ag conf: mouse HTR2A agonists, beta-arrestin recruitment, confirmation, cell-based, luminescence, CHO-K1 PathHunter, triplicate | 2,300 compounds, 19% hits | AID 624381, 2012 | DMSO 0%, 30 µM serotonin 100% | activation, % at 7.6 µM | shares compounds with m5-HT2A agonist;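 active = mean activation across triplicates above the hit threshold derived in the original primary screen, cut at about 15% in these data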
Large screens that a line does not name were inactive (follow-up assays come after a bar, where shown).

COc1ccc(-c2cc3ncnc(Cl)c3s2)cc1	none
COc1ccc(C)c2sc(N(CCN(C)C)C(=O)/C=C/c3cccs3)nc12	MC4R ag barr 29, m5-HT2A agonist 24 | OPRM1 ag 1.0 | HTR2A ag conf inactive
COc1cc(NC(=O)c2c(F)c(F)c(OC)c(F)c2F)ccc1NC(=O)c1cccs1	m5-HT2A agonist 16 | OPRM1 ag inactive | HTR2A ag conf inactive
CCn1c(=O)c(CCC(=O)N2CCN(c3ccccn3)CC2)c(C)c2c(C)nn(-c3cccc(C)c3)c21	none
CC(=O)N1C[C@@H](CO)[C@@H](N(C)C(=O)C2CCCCC2)C[C@H]1c1ccccc1	none (no result: Hep lipid drop, MC4R ag barr, NTR1 agonist, PREPL inhibitor, MC4R antag cAMP)
O=S(=O)(c1ccc(OCC(O)CN2CCN(c3ccccc3O)CC2)cc1)N1CCOCC1 (stereo unspecified)	m5-HT2A agonist 19 (no result: Hep lipid drop) | OPRM1 ag inactive | HTR2A ag conf 46
CCOC(=O)c1nn(-c2ccccc2C)c2nc(-c3ccc(C)cc3)c(C#N)c(=O)n12	none
Cc1c(/C=N\NC(=O)c2c[nH]c3ccccc23)cnn1C	none
Cn1c(=O)c2c(ncn2CCOC(=O)C(C)(C)Oc2ccc(Cl)cc2)n(C)c1=O	none (no result: Hep lipid drop, NTR1 agonist, PREPL inhibitor)
O=C(CSc1nnnn1-c1ccccc1)NCC1(N2CCOCC2)CCCCC1	none (no result: Hep lipid drop)
COc1ccc2cc1Oc1ccc(cc1)C[C@H]1c3c(cc(OC)c4c3Oc3c(ccc5c3[C@H](C2)N(C)CC5)O4)CCN1C	none (no result: Hep lipid drop)
COc1ccc(NC(=O)c2cccc(N3C(=O)c4cccc([N+](=O)[O-])c4C3=O)c2)cc1	none
COc1ccc(OC)c(-c2c3c([nH]c(=S)c2C#N)CCCC3)c1	none
CCOc1ccc(CCNC(=O)c2cccc(NC3=NC4CS(=O)(=O)CC4S3)c2)cc1 (stereo unspecified)	m5-HT2A agonist 17.8 | OPRM1 ag inactive | HTR2A ag conf inactive
CCN1CCN(Cc2ccc(NC(=O)c3cc(NC(=O)c4nccnc4N)cc(OC)c3)cc2C(F)(F)F)CC1	none
Cc1ccc(C(=O)Nc2nc(=O)n(C(=O)C3CC3)s2)cc1	none
COCCCNC(=O)C[C@H]1C[C@H](C(=O)N2CCOCC2)[C@@]2(CCC3CCCC3)c3[nH]c4cc(-c5ccco5)ccc4c3CCN2C1=O	m5-HT2A agonist 15.5 (no result: Hep lipid drop, PREPL inhibitor) | OPRM1 ag inactive | HTR2A ag conf inactive
CCN(C(=O)CSc1ccc2ccccc2c1)C1CCS(=O)(=O)C1 (stereo unspecified)	m5-HT2A agonist 16 | OPRM1 ag inactive | HTR2A ag conf inactive
COc1ccc(NC(C)=O)cc1S(=O)(=O)N(C)Cc1c(C)nn(-c2ccccc2)c1C	none (no result: Hep lipid drop)
Cc1ccc(-c2cc(C(=O)NCc3ccco3)c3ccccc3n2)s1	m5-HT2A agonist 16 (no result: Hep lipid drop) | OPRM1 ag inactive | HTR2A ag conf inactive
COc1cc(NC(=O)CCc2nnc3ccc(N4CCCCC4)nn23)cc(OC)c1OC	m5-HT2A agonist 16 | OPRM1 ag inactive | HTR2A ag conf inactive
COc1ccc(Nc2nc(N3CCN(C)CC3)nc3ccccc23)c(OC)c1	m5-HT2A agonist 16 | OPRM1 ag inactive | HTR2A ag conf 19
Cc1c(NC(=O)c2cc(-c3ccccc3)nc3ccccc23)c(=O)n(-c2ccccc2)n1C	none (no result: Hep lipid drop)
C=C(C)CSc1nc2ncccc2[nH]1	m5-HT2A agonist 22 (no result: Hep lipid drop) | OPRM1 ag inactive | HTR2A ag conf inactive
C[C@H](CO)N1C[C@H](C)[C@@H](CN(C)CC2CC2)Oc2c(NC(=O)Cc3ccccc3)cccc2C1=O	m5-HT2A agonist 16 (no result: Hep lipid drop) | OPRM1 ag inactive | HTR2A ag conf inactive
Cc1ccc(N(C)S(=O)(=O)c2csc(C(N)=O)c2)cc1C	m5-HT2A agonist 15 (no result: Hep lipid drop) | OPRM1 ag inactive | HTR2A ag conf inactive
Cc1ccc(S(=O)(=O)NCC(=O)OCC(=O)Nc2ncc(Cl)cc2Cl)cc1	none
O=C1CC[C@@H](C(=O)N2CSC[C@H]2C(=O)O)N1	m5-HT2A agonist 46 | OPRM1 ag inactive | HTR2A ag conf inactive
Cc1ccc(C)c(NS(=O)(=O)c2cc(C(=O)Nc3ccccc3-c3ccccc3)ccc2Cl)c1	none (no result: Hep lipid drop)
CCNS(=O)(=O)c1ccc(NS(=O)(=O)c2cc(C)ccc2C)cc1	none
O=C(CSc1ccc(Cl)cc1)Nc1cc(-c2nc3ncccc3o2)ccc1Cl	none (no result: MC4R ag barr, m5-HT2A agonist, MC4R antag cAMP)
COc1cccc(CN(C)C(=O)CC[C@H]2O[C@@H](n3ccc(=O)[nH]c3=O)[C@H](O)[C@@H]2O)c1	none (no result: Hep lipid drop, MC4R ag barr, NTR1 agonist, PREPL inhibitor, MC4R antag cAMP)
COCC1CCN(C(=O)C2CCC(=O)N(C3CCCC3)C2)CC1 (stereo unspecified)	m5-HT2A agonist 15 | OPRM1 ag inactive | HTR2A ag conf inactive
COc1cccc(C(=O)Nc2nc(-c3ccc4c(c3)OCO4)cs2)c1	m5-HT2A agonist 16 | OPRM1 ag inactive | HTR2A ag conf inactive
CC(=O)Nc1ccc(SCCC2CCCCN2C)cc1 (stereo unspecified)	none
CC1CCCC(NC(=O)COC(=O)Cc2ccsc2)C1C (stereo unspecified)	none
CSc1nc(C)cc(NC(N)=O)n1	m5-HT2A agonist 15 | OPRM1 ag inactive | HTR2A ag conf inactive
CC(=O)c1ccc(NC(=O)CN2CCC(NC(=O)c3ccccc3C)CC2)cc1	m5-HT2A agonist 23 (no result: Hep lipid drop, NTR1 agonist, PREPL inhibitor) | OPRM1 ag inactive | HTR2A ag conf inactive
CC(=O)N1CCOc2cc(S(=O)(=O)N3CCN(c4ccccc4)CC3)c(Cl)cc21	m5-HT2A agonist 25 | OPRM1 ag inactive | HTR2A ag conf inactive
CN1OCC(S(=O)(=O)c2ccccc2)C1c1ccccc1 (stereo unspecified)	none

Screens from PubChem.
